According to ChEMBL document CHEMBL4024801, “Synthesis and Structure-Activity Relationship (SAR) Studies of Novel Pyrazolopyridine Derivatives as Inhibitors of Enterovirus Replication” (J Med Chem, 2018):

What was measured:
[1] = Selectivity index, ratio of CC50 for human HeLa-RW cells to EC50 for Coxsackievirus B3; assay type: toxicity; conditions: read-out: Ratio CC50/EC50
Summary of the method: (§1)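 HeLa-RW cells in DMEM with 10% FBS were used for both arms. For EC50, cells were infected with CVB3-H3 at a low MOI giving full CPE in 3–4 days and exposed to 2-fold compound dilutions, in triplicate, with a 7-point fit. For CC50, uninfected cells got 2-fold dilutions for the same period. Both arms were fixed, crystal violet-stained and read at OD590.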

[2] = Selectivity index, ratio of CC50 for monkey LLC-MK2 cells to EC50 for Enterovirus A71; assay type: toxicity; conditions: read-out: Ratio CC50/EC50
Summary of the method: as §1, with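 “LLC-MK2” for “HeLa-RW”, “EV-A71” for “CVB3-H3”, “triplicate.” for “triplicate, with a 7-point fit.”, “formaldehyde-fixed,” for “fixed,”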

LLC-MK2 = test: Cytotoxicity against monkey LLC-MK2 cells after 3 to 4 days by crystal violet staining-based spectrophotometric method; assay type: cell-based, Macaca mulatta; conditions: rhesus monkey
Summary of the method: (§2)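 Uninfected cells (HeLa-RW or LLC-MK2, in DMEM with penicillin, streptomycin, glutamine and 10% FBS) were exposed to serial 2-fold compound dilutions for the same period as the CPE assay. They were then fixed with formaldehyde, stained with crystal violet and read by OD590 spectrophotometry to derive CC50. Values are means ± s.d. of 3 experiments, or the average of triplicates in one.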

Poliovirus 1 = test: Antiviral activity against Poliovirus 1 infected in human HeLa-RW cells assessed as protection against virus-induced cytopathic effect after 3 to 4 days by crystal violet staining-based spectrophotometric method; assay type: functional, cell-based; conditions: Enterovirus C
Summary of the method: (§3)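 HeLa-RW cells grown in DMEM with penicillin, streptomycin, glutamine and 10% FBS. They were infected at a low MOI pre-set to give full CPE in 3-4 days. Compound in DMSO was added as serial 2-fold dilutions (7 points), each in triplicate. When control CPE was maximal, cells were fixed with 4% formaldehyde, stained with 0.25% crystal violet and read at OD590. EC50 came from a four-parameter or sigmoidal fit.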

Coxsackievirus B3 = test: Antiviral activity against Coxsackievirus B3 infected in human HeLa-RW cells assessed as protection against virus-induced cytopathic effect after 3 to 4 days by crystal violet staining-based spectrophotometric method; assay type: functional, cell-based; conditions: Enterovirus B; summary of the method: as §3
[3] = Cytotoxicity against human HeLa-RW cells after 3 to 4 days by crystal violet staining-based spectrophotometric method; assay type: cell-based; summary of the method: as §2
Poliovirus 3 = test: Antiviral activity against Poliovirus 3 infected in human HeLa-RW cells assessed as protection against virus-induced cytopathic effect after 3 to 4 days by crystal violet staining-based spectrophotometric method; assay type: functional, cell-based; conditions: Enterovirus C; summary of the method: as §3
Enterovirus A71 = test: Antiviral activity against Enterovirus A71 infected in monkey LLC-MK2 cells assessed as protection against virus-induced cytopathic effect after 3 to 4 days by crystal violet staining-based spectrophotometric method; assay type: functional, cell-based; conditions: Enterovirus A
Summary of the method: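 EV-A71 was tested in LLC-MK2 cells grown in DMEM with 10% FBS, penicillin, streptomycin and glutamine, at a low MOI preset to give full CPE in 3–4 days. Compound was dissolved in DMSO and diluted 2-fold, in triplicate. Cells were fixed with formaldehyde when control CPE was maximal, then stained with crystal violet and read at OD590. EC50 came from a 7-point four-parameter or sigmoidal fit.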

[4] = Selectivity index, ratio of CC50 for human HeLa-RW cells to EC50 for Poliovirus 3; assay type: toxicity; conditions: read-out: Ratio CC50/EC50
Summary of the method: (§4)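 HeLa-RW cells grown in DMEM with penicillin, streptomycin, glutamine and 10% FBS were infected at a low MOI chosen to give full CPE in 3-4 days. Serial 2-fold compound dilutions from DMSO stocks were tested in triplicate. When control CPE was maximal, cells were formaldehyde-fixed, crystal violet-stained and read at OD590. EC50 came from a 7-point curve. CC50 used uninfected cells over the same period.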

[5] = Selectivity index, ratio of CC50 for human HeLa-RW cells to EC50 for Poliovirus 1; assay type: toxicity; conditions: read-out: Ratio CC50/EC50; summary of the method: as §4

Compound	selectivity ratio [1]	selectivity ratio [2]	CC50 (LLC-MK2) [µM]	EC50 (Poliovirus 1) [µM]	EC50 (Coxsackievirus B3) [µM]	CC50 ([3]; hela-rw) [µM]	EC50 (Poliovirus 3) [µM]	EC50 (Enterovirus A71) [µM]	selectivity ratio [4]	selectivity ratio [5]	CC50 ([3]; HeLa-RW cells) [µM]
CC(C)n1ncc2c(C(=O)Nc3ccc(F)c(S(N)(=O)=O)c3)cc(-c3cccs3)nc21	> 182	62.5	50	> 10	1.1	> 200	> 10	0.8	–	–	–
CC(C)n1ncc2c(NC(=O)c3ccc(F)cc3)cc(-c3cccs3)nc21	2.6	12.5	50	> 10	4.7	12	> 10	4	–	–	–
CC(C)n1ncc2c(C(=O)Nc3cc(S(N)(=O)=O)ccc3F)cc(-c3cccs3)nc21	25.7	50	25	6.3	0.7	18	6.3	0.5	2.9	2.9	–
CC(C)n1ncc2c(C(=O)Nc3cncnc3)cc(-c3cccs3)nc21	25.7	50	20	10	0.7	18	10	0.4	1.8	1.8	–
CC(C)n1ncc2c(C(=O)Nc3cccc(C(N)=O)c3)cc(-c3cccs3)nc21	25.7	31.3	25	6.3	0.7	18	6.3	0.8	2.9	2.9	–
CC(C)n1ccc2c(C(=O)Nc3cccnc3)cc(-c3cccs3)nc21	13.8	31.3	25	> 10	1.3	18	> 10	0.8	–	–	–
CC(C)n1ncc2c(C(=O)Nc3cccnc3)cc(-c3cccs3)nc21	62.5	> 400	> 200	10	0.4	25	10	0.5	2.5	2.5	–
CC(C)n1ccc2c(C(=O)Nc3ccccn3)cc(-c3cccs3)nc21	8.5	> 167	> 200	> 10	2.2	18.8	> 10	1.2	–	–	–
CC(C)n1ncc2c(C(=O)Nc3ccccc3F)cc(-c3cccs3)nc21	8.9	21.7	50	7	1.4	12.5	7	2.3	1.8	1.8	–
CC(C)n1ncc2c(C(=O)N3CCc4cccnc43)cc(-c3cccs3)nc21	4	4	50	> 10	9.4	37.5	> 10	12.5	–	–	–
CC(C)n1ncc2c(C(=O)Nc3cccc(S(N)(=O)=O)c3)cc(-c3cccs3)nc21	167	19.2	25	5	1.3	–	5	1.3	10	10	50 to 200
CC(C)n1ncc2c(C(=O)Nc3ccc(F)cn3)cc(-c3cccs3)nc21	53.6	> 167	> 200	> 10	0.7	37.5	> 10	1.2	–	–	–
CC(C)n1ncc2c(C(=O)Nc3cc(C(N)=O)ccc3F)cc(-c3cccs3)nc21	23.5	50	25	5	0.8	18.8	5	0.5	3.8	3.8	–
CC(C)n1ncc2c(C(=O)N3CCc4cc(F)ccc43)cc(-c3cccs3)nc21	9.9	> 153	> 200	10	1.9	18.8	10	1.3	1.9	1.9	–
